Results published in ChEMBL document CHEMBL3259614, “Design, synthesis, and structure-activity relationship studies of novel fused heterocycles-linked triazoles with good activity and water solubility” (J Med Chem, 2014).
In brackets after ≈: the same amount, converted by molar mass.

Assays:
Candida albicans [1] = assay: Antimicrobial activity against Candida albicans SC5314 after 24 hrs by serial dilution method; format: functional; details: SC5314, 24 h
Procedure, shortened: (§1)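 Broth serial dilution MIC in 96-well plates following NCCLS/CLSI methods. Compounds were dissolved in DMSO and serially diluted in growth medium, with incubation at 35 °C. […] C. parapsilosis 22019 served as the quality-control strain in each assay.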

Candida albicans [2] = assay: Antimicrobial activity against Candida albicans Y0109 after 24 hrs by serial dilution method; format: functional; details: Y0109, 24 h; procedure, shortened: as §1
Candida parapsilosis [3] = assay: Antimicrobial activity against Candida parapsilosis 22019 after 24 hrs by serial dilution method; format: functional; details: Lodderomyces parapsilosis, 22019, 24 h; procedure, shortened: as §1
Cryptococcus neoformans [4] = assay: Antimicrobial activity against Cryptococcus neoformans 32609 after 72 hrs by serial dilution method; format: functional; details: Cryptococcus neoformans, 32609, 72 h; procedure, shortened: as §1
Nakaseomyces glabratus [5] = assay: Antimicrobial activity against Candida glabrata 537 after 24 hrs by serial dilution method; format: functional; details: Nakaseomyces glabratus, 537, 24 h; procedure, shortened: as §1
Aspergillus fumigatus = assay: Antimicrobial activity against Aspergillus fumigatus 7544 after 48 hrs by serial dilution method; format: functional; details: Aspergillus fumigatus, 7544, 48 h; procedure, shortened: as §1
Candida albicans [6] = assay: Antimicrobial activity against fluconazole-resistant Candida albicans 100 after 24 hrs by serial dilution method; format: functional; details: Candida albicans, 100, 24 h
Procedure, shortened: (§2)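 Broth serial-dilution MIC in 96-well plates following NCCLS guidance. Compounds were dissolved in DMSO and serially diluted in growth medium. Clinical isolates came from a hospital collection. […] C. parapsilosis ATCC 22019 served as the quality-control strain in each assay.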

Candida albicans [7] = assay: Antimicrobial activity against fluconazole-resistant Candida albicans 103 after 24 hrs by serial dilution method; format: functional; details: Candida albicans, 103, 24 h; procedure, shortened: as §2
Candida albicans [8] = assay: Antimicrobial activity against fluconazole-resistant Candida albicans J18 after 24 hrs by serial dilution method; format: functional; details: J18, 24 h; procedure, shortened: as §2
Candida albicans [9] = assay: Antimicrobial activity against fluconazole-resistant Candida albicans J28 after 24 hrs by serial dilution method; format: functional; details: J28, 24 h; procedure, shortened: as §2
Candida albicans [10] = assay: Antimicrobial activity against fluconazole-resistant Candida albicans J38 after 24 hrs by serial dilution method; format: functional; details: J38, 24 h; procedure, shortened: as §2
Candida parapsilosis [11] = assay: Ratio of voriconazole MIC to compound MIC for Candida parapsilosis 22019 after 24 hrs by serial dilution method; format: functional
Cryptococcus neoformans [12] = assay: Ratio of voriconazole MIC to compound MIC for Cryptococcus neoformans 32609 after 72 hrs by serial dilution method; format: functional
Nakaseomyces glabratus [13] = assay: Ratio of voriconazole MIC to compound MIC for Candida glabrata 537 after 24 hrs by serial dilution method; format: functional
Candida parapsilosis [14] = assay: Ratio of ravuconazole MIC to compound MIC for Candida parapsilosis 22019 after 24 hrs by serial dilution method; format: functional
Cryptococcus neoformans [15] = assay: Ratio of ravuconazole MIC to compound MIC for Cryptococcus neoformans 32609 after 72 hrs by serial dilution method; format: functional
Nakaseomyces glabratus [16] = assay: Ratio of ravuconazole MIC to compound MIC for Candida glabrata 537 after 24 hrs by serial dilution method; format: functional
Candida albicans [17] = assay: Ratio of fluconazole MIC to compound MIC for fluconazole-resistant Candida albicans 103 after 24 hrs by serial dilution method; format: functional
Candida albicans [18] = assay: Ratio of fluconazole MIC to compound MIC for fluconazole-resistant Candida albicans 100 after 24 hrs by serial dilution method; format: functional
Candida albicans [19] = assay: Ratio of fluconazole MIC to compound MIC for fluconazole-resistant Candida albicans J18 after 24 hrs by serial dilution method; format: functional
Candida albicans [20] = assay: Antimicrobial activity against Candida albicans SC5314 infected in ICR mouse assessed as mean survival days at 1 mg/kg, po qd for 5 days starting 2 hrs post infection (reference value: 5.2 +/- 2.35 days starting 2 hrs post infection); format: functional
[21] = target: Voltage-gated inwardly rectifying potassium channel KCNH2 (Homo sapiens, UniProt Q12809); assay: Inhibition of human ERG expressed in CHO cells by whole-cell patch clamp assay; format: cell-based
Sequence of Voltage-gated inwardly rectifying potassium channel KCNH2 (Q12809 whole entry): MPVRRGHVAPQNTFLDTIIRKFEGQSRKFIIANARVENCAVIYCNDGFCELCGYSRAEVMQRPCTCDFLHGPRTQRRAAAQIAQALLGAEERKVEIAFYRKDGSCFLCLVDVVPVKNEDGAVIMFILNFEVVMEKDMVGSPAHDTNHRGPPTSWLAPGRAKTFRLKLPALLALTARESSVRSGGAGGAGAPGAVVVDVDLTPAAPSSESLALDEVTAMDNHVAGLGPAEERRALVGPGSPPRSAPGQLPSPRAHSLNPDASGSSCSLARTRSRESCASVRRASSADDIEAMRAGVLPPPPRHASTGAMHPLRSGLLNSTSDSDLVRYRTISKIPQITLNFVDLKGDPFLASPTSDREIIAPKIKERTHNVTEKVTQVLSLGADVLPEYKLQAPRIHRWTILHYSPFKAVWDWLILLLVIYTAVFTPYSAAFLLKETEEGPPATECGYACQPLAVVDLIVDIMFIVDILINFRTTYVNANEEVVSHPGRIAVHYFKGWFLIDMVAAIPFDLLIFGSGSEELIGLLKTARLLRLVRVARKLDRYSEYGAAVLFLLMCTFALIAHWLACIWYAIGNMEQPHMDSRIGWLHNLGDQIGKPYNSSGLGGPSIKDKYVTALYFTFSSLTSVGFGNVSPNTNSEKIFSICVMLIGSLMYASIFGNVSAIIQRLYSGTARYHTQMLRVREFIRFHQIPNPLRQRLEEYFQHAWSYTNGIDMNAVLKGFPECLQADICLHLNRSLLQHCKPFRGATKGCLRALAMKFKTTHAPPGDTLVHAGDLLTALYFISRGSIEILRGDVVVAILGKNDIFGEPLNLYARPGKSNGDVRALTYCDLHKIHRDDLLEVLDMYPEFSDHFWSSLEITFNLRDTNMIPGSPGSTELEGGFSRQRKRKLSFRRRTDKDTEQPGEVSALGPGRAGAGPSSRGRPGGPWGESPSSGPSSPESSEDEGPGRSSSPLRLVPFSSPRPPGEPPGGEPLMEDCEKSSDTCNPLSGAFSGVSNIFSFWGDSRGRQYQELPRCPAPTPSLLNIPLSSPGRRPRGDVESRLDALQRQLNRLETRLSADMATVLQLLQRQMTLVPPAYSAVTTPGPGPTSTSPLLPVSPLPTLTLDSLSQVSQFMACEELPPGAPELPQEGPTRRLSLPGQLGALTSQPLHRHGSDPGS

Candida albicans [22] = assay: Antimicrobial activity against Candida albicans SC5314 infected in ICR mouse assessed as mean survival days at 0.32 mg/kg, po qd for 5 days starting 2 hrs post infection (reference value: 5.2 +/- 2.35 days starting 2 hrs post infection); format: functional
[23] = Aqueous solubility of the compound in hydrochloric acid solution at pH 1.2; format: physicochemical
Procedure, shortened: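 Excess solid was stirred for 3 h in pH 1.2 hydrochloric acid or pH 7.4 phosphate buffer, then filtered through 0.45 μm. Absorbance at the UV maximum was compared with a methanol standard, C′ = A′C/A, with values reported in mg/mL. Determined at 30 °C; mean ± SD, n = 3.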

Candida albicans [24] = assay: Antimicrobial activity against Candida albicans SC5314 infected in ICR mouse assessed as mean survival days at 3.2 mg/kg, po qd for 5 days starting 2 hrs post infection (reference value: 5.2 +/- 2.35 days starting 2 hrs post infection); format: functional
Candida albicans [25] = assay: Antimicrobial activity against Candida albicans SC5314 infected in ICR mouse assessed as mean survival days at 10 mg/kg, po qd for 5 days starting 2 hrs post infection (reference value: 5.2 +/- 2.35 days starting 2 hrs post infection); format: functional
Candida albicans [26] = assay: Antimicrobial activity against fluconazole-resistant Candida albicans 103 infected in ICR mouse assessed as mean survival days at 0.32 mg/kg, po qd for 5 days starting 2 hrs post infection (reference value: 1.5 +/- 0.53 days); format: functional
Candida albicans [27] = assay: Antimicrobial activity against fluconazole-resistant Candida albicans 103 infected in ICR mouse assessed as mean survival days at 1 mg/kg, po qd for 5 days starting 2 hrs post infection (reference value: 1.5 +/- 0.53 days); format: functional
Candida albicans [28] = assay: Antimicrobial activity against fluconazole-resistant Candida albicans 103 infected in ICR mouse assessed as mean survival days at 3.2 mg/kg, po qd for 5 days starting 2 hrs post infection (reference value: 1.5 +/- 0.53 days); format: functional
Candida albicans [29] = assay: Antimicrobial activity against fluconazole-resistant Candida albicans 103 infected in ICR mouse assessed as mean survival days at 10 mg/kg, po qd for 5 days starting 2 hrs post infection (reference value: 1.5 +/- 0.53 days); format: functional
[30] = Cmax in Sprague-Dawley rat at 10 mg/kg, po; format: ADME, organism-based; set-up: dose 10 mg/kg, route oral; details: in vivo
Procedure, shortened: (§3)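 Male Sprague−Dawley rats (200−250 g), seven per group, dosed orally at 10 mg/kg or intravenously at 3 or 5 mg/kg in 5% DMSO + 5% Tween 80 in 90% saline. Serial retrobulbar blood samples were quantified by LC-MS. Parameters were derived from mean plasma concentrations by noncompartmental analysis. For the disulfate salt, values are based on the active free base measured.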

[31] = Tmax in Sprague-Dawley rat at 10 mg/kg, po; format: ADME, organism-based; set-up: dose 10 mg/kg, route oral; details: in vivo; procedure, shortened: as §3
[32] = Half life in Sprague-Dawley rat at 10 mg/kg, po; format: ADME, organism-based; set-up: dose 10 mg/kg, route oral; details: in vivo; procedure, shortened: as §3
[33] = AUC (0 to infinity) in Sprague-Dawley rat at 10 mg/kg, po; format: ADME, organism-based; set-up: time infinity, dose 10 mg/kg, route oral; details: plasma; procedure, shortened: as §3
[34] = Intrinsic clearance in Sprague-Dawley rat liver microsomes assessed per mg protein at 0.1 uM by LC/MS/MS analysis; format: ADME
Procedure, shortened: (§4)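 Male Sprague−Dawley rat liver microsomes (0.33 mg/mL protein) in 0.1 M Tris-HCl pH 7.4 with 5 mM MgCl₂ and 1 mM NADPH. Compound at a final 0.1 μM (0.01% DMSO, 0.005% BSA), incubated at 37 °C. Samples taken at 0, 7, 17, 30 and 60 min were quenched in methanol, and parent compound was measured by LC/MS/MS. t1/2 and Clint were then calculated.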

[35] = Oral bioavailability in Sprague-Dawley rat at 10 mg/kg; format: ADME, organism-based; details: in vivo; procedure, shortened: as §3
[36] = Elimination half life in Sprague-Dawley rat liver microsomes at 0.1 uM by LC/MS/MS analysis; format: ADME; details: read-out: beta t1/2; procedure, shortened: as §4
[37] = Half life in Sprague-Dawley rat at 3 mg/kg, iv; format: ADME, organism-based; set-up: dose 3 mg/kg, route intravenous; details: in vivo; procedure, shortened: as §3
[38] = AUC (0 to infinity) in Sprague-Dawley rat at 3 mg/kg, iv; format: ADME, organism-based; set-up: time infinity, dose 3 mg/kg, route intravenous; details: plasma; procedure, shortened: as §3
[39] = Clearance in Sprague-Dawley rat at 3 mg/kg, iv; format: ADME, organism-based; set-up: dose 3 mg/kg, route intravenous; details: in vivo; procedure, shortened: as §3
Candida albicans [40] = assay: Antimicrobial activity against Candida albicans SC5314 infected in ICR mouse assessed as mean survival days at 0.32 mg/kg, iv qd for 5 days starting 2 hrs post infection (reference value: 9.0 +/- 0.67 days); format: functional
Candida albicans [41] = assay: Antimicrobial activity against Candida albicans SC5314 infected in ICR mouse assessed as mean survival days at 1 mg/kg, iv qd for 5 days starting 2 hrs post infection (reference value: 9.0 +/- 0.67 days); format: functional
Candida albicans [42] = assay: Antimicrobial activity against Candida albicans SC5314 infected in ICR mouse assessed as mean survival days at 3.2 mg/kg, iv qd for 5 days starting 2 hrs post infection (reference value: 9.0 +/- 0.67 days); format: functional
Candida albicans [43] = assay: Antimicrobial activity against Candida albicans SC5314 infected in ICR mouse assessed as mean survival days at 10 mg/kg, iv qd for 5 days starting 2 hrs post infection (reference value: 9.0 +/- 0.67 days); format: functional
Hepatocyte = assay: Cytotoxicity against rat hepatocytes assessed as reduction in survival rate at 5 to 40 uM after 48 hrs by SRB assay; format: cell-based
[44] = Half life in Sprague-Dawley rat at 5 mg/kg, iv; format: ADME, organism-based; set-up: dose 5 mg/kg, route intravenous; details: in vivo; procedure, shortened: as §3
[45] = AUC (0 to infinity) in Sprague-Dawley rat at 5 mg/kg, iv; format: ADME, organism-based; set-up: dose 5 mg/kg, route intravenous, time infinity; details: plasma; procedure, shortened: as §3
[46] = Clearance in Sprague-Dawley rat at 5 mg/kg, iv; format: ADME, organism-based; set-up: dose 5 mg/kg, route intravenous; details: in vivo; procedure, shortened: as §3

Compound	MIC (Candida albicans [1]) [µg/mL]	MIC (Candida albicans [2]) [µg/mL]	MIC (Candida parapsilosis [3]) [µg/mL]	MIC (Cryptococcus neoformans [4]) [µg/mL]	MIC (Nakaseomyces glabratus [5]) [µg/mL]	MIC (Aspergillus fumigatus) [µg/mL]	MIC (Candida albicans [6]) [µg/mL]	MIC (Candida albicans [7]) [µg/mL]	MIC (Candida albicans [8]) [µg/mL]	MIC (Candida albicans [9]) [µg/mL]	MIC (Candida albicans [10]) [µg/mL]	Cmax [30] [ng/mL]	Tmax [31] [min]	half-life [32] [min]	AUC(0-inf) [33] [ng·h/mL]	microsomal CLint at 0.1 µM [34] [µL/min/mg]	bioavailability [35] [%]	half-life at 0.1 µM [36] [min]	other results
C[C@@H](N1CCn2cc(-c3ccccc3)nc2C1)[C@](O)(Cn1cncn1)c1ccc(F)cc1F	0.0625 (≈ 0.139 µM)	0.0625 (≈ 0.139 µM)	0.0625 (≈ 0.139 µM)	0.0312 (≈ 0.0694 µM)	0.0312 (≈ 0.0694 µM)	16 (≈ 35.5 µM)	> 32	> 32	> 32	0.5 (≈ 1.11 µM)	0.125 (≈ 0.277 µM)								Ratio (Candida parapsilosis [11]): 2; Ratio (Cryptococcus neoformans [12]): 2; Ratio (Nakaseomyces glabratus [13]): 2; Ratio (Candida parapsilosis [14]): 2; Ratio (Cryptococcus neoformans [15]): 2; Ratio (Nakaseomyces glabratus [16]): 2; Ratio (Candida albicans [17]): 16; Ratio (Candida albicans [18]): 16; Ratio (Candida albicans [19]): 16
C[C@@H](N1CCn2nc(-c3ccc(C#N)nc3)nc2C1)[C@](O)(Cn1cncn1)c1ccc(F)cc1F	0.0156 (≈ 0.0327 µM)	0.0156 (≈ 0.0327 µM)	0.0156 (≈ 0.0327 µM)	0.0078 (≈ 0.0163 µM)	0.0078 (≈ 0.0163 µM)	1 (≈ 2.09 µM)	8 (≈ 16.8 µM)	> 16	> 16	0.0625 (≈ 0.131 µM)	≤ 0.0312	1420	105	218	7910	5	105	430	Survival (Candida albicans [20]): 12.3 days; IC50 [21]: > 40 µM; Survival (Candida albicans [22]): 8 days; solubility [23]: 44 µg/mL (≈ 92.2 µM); Survival (Candida albicans [24]): 14.1 days; Survival (Candida albicans [25]): 18.1 days; Survival (Candida albicans [26]): 1.7 days; Survival (Candida albicans [27]): 2 days; Survival (Candida albicans [28]): 3.6 days; Survival (Candida albicans [29]): 8.3 days; half-life [37]: 72 min; AUC(0-inf) [38]: 2240 ng·h/mL; clearance [39]: 22.7 mL/min/kg
C[C@@H](N1CCc2nc(-c3cncnc3)sc2C1)[C@](O)(Cn1cncn1)c1ccc(F)cc1F.O.O=S(=O)(O)O												164	15	27.6	141	65	5.8	32.4	Survival (Candida albicans [40]): 8.8 days; Survival (Candida albicans [41]): 7.8 days; Survival (Candida albicans [42]): 9.8 days; Survival (Candida albicans [43]): 11.1 days; Activity (Hepatocyte): Non-toxic; half-life [44]: 25.2 min; AUC(0-inf) [45]: 1190 ng·h/mL; clearance [46]: 72.5 mL/min/kg
